Source: PubChem BioAssay
MrgX1 agonist: agonists of human MrgX1 receptor, primary screen, HEK293 cells, Fluo-4 calcium flux; Mas-related G-protein coupled receptor member X1 (Homo sapiens), Q96LB2; Fluo-4 calcium fluorescence, agonist mode; active compounds read high; B-score at 10 µM; hit rate 0.44% among 310,000; AID 588627, 2011;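 active = calcium response B-score plate-corrected fluorescence ratio at least 3 library SD, with starting fluorescence B-score inside 5 SD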
Target sequence (Q96LB2 whole entry, looked up): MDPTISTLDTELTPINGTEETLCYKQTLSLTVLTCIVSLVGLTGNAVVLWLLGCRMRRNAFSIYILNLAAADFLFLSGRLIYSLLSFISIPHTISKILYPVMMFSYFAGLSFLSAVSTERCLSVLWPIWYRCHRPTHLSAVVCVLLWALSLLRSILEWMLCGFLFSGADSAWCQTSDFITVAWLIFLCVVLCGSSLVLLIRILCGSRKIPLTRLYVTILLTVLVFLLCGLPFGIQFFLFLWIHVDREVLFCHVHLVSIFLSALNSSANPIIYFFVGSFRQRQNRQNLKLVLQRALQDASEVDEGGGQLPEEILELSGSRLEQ
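Material: HEK293 cells stably expressing human MrgX1 receptor | Quantity: 15,000 cells per well | Times: Cells plated overnight, dye loaded 0.5 h 37 °C, 0.5 h room temperature | Measured by: Kinetic Fluo-4 NW fluorescence of intracellular calcium | Control set: Positive and negative controls per plate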
MrgX1 allo act: positive allosteric modulators of MrgX1, primary screen, HEK293 cells, Fluo-4 calcium flux; AID 588675, 2011; FDSS; active compounds read high; hit rate 0.63% among 310,000; B-score at 10 µM; Mas-related G-protein coupled receptor member X1 (Homo sapiens), Q96LB2;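 active = plate-corrected calcium response at least 3 library SD above typical, normal starting fluorescence, not activating the receptor alone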;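 also: compound read alongside a low EC10 to EC30 dose of BAM8-22 agonist; peak minus trough fluorescence over baseline measured at the second addition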
MrgX1 antag: antagonists of human MrgX1 receptor, primary screen, HEK293 cells, Fluo-4 calcium flux; B-score at 10 µM; Mas-related G-protein coupled receptor member X1 (Homo sapiens), Q96LB2; AID 588676, 2011; hit rate 1.3% among 310,000; BAM8-22 antagonism; active compounds read low;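 active = calcium-response B-score plate-corrected more than 3 library SD below zero, starting fluorescence within 5 deviations, no agonist response on first addition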;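 also: peak minus trough fluorescence over baseline after final BAM8-22 challenge near maximal dose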
RGS4 pot: RGS4 potentiators or activators, primary screen, cell-based, HEK293 M3R inducible RGS4, calcium flux; B-score at 10 µM; AID 463111, 2010; carbachol calcium flux Fluo4; active compounds read low; hit rate 0.92% among 310,000;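 active = B-score of the integrated calcium signal more than 4 SD below the library mean, with starting fluorescence not abnormally high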;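 also: negative B-score means reduced calcium response which marks RGS4 activation or potentiation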
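System: HEK293 FlpIn-TREx cells, stable M3R, doxycycline-inducible RGS4. Timing: overnight RGS4 induction, 30 min dye load 37 °C, 20 min compound RT. Also added: carbachol, ECmax concentration. Measured by: Fluo4 fluorescence kinetic imaging of calcium. Evaluation: integrated calcium ratio converted to B score.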
RGS4 inh: RGS4 inhibitors, primary screen, cell-based, HEK293 M3R inducible RGS4, calcium flux; Fluo-4 calcium flux; active compounds read high; triggered by carbachol at its EC20; Regulator of G-protein signaling 4 (Homo sapiens), P49798; B-score at 10 µM; hit rate 0.45% among 310,000;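 active = B-score, a plate-corrected calcium signal, over three deviations above library mean, with baseline fluorescence within five deviations of library mean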;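 also: RGS4 expression induced by doxycycline in cells with stable M3 receptor; B-score is computed from the integrated fluorescence ratio over baseline after carbachol; higher B-score means a larger calcium signal and so more RGS4 inhibition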
Target sequence (P49798 whole entry, looked up): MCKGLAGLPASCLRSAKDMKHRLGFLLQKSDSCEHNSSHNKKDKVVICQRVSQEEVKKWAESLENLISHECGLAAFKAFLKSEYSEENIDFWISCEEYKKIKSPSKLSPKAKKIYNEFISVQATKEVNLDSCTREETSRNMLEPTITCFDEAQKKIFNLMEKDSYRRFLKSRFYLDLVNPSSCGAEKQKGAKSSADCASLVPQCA
MrgX1 ant reconf: MrgX1 receptor antagonists, duplicate retest, confirmation, HEK293 cells, Fluo-4 calcium flux; shares compounds with MrgX1 antag; hit rate 19% among 2,300; remaining BAM8-22 calcium response % of control (active compounds read low), % at 10 µM; AID 602420, 2012; BAM8-22 calcium flux; active compounds read low;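 active = remaining agonist calcium response no higher than 100% minus 3 SD of agonist-only control wells, with starting fluorescence near control levels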;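 also: agonist BAM8-22 given at a near maximal EC90 to ECmax level; peak minus minimum fluorescence divided by baseline after agonist addition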
HEK293 Ca flux: nonspecific calcium signal in parental HEK293, confirmation, counter-screen for MrgX1 antagonist project, parental HEK293 cells, Fluo-4 calcium flux; fluorescence ratio F(max-min)/F0 at 10 µM; Fluo-4 calcium fluorescence, FDSS; shares compounds with MrgX1 antag; hit rate 2% among 4,000; AID 624111, 2012;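 active = duplicate-averaged calcium fluorescence ratio at least three times the standard deviation of buffer wells, a nonspecific response in parental cells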
HEK293 Ca counter: calcium response in parental HEK293 cells, primary screen, counter-screen for MrgX1 allosteric activator project, cell-based, Fluo-4 calcium flux, duplicate; shares compounds with MrgX1 antag; Fluo-4 fluorescence ratio; active compounds read high; fluorescence ratio F(max-min)/F0 at 10 µM; hit rate 0.4% among 4,000; AID 624114, 2012;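 active = calcium fluorescence ratio, averaged over duplicates, at least 3 SD of the buffer-well ratio, meaning a nonspecific response in receptor-free cells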;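 also: untransfected parental HEK293 lacking MrgX1 used as counterscreen for MrgX1 allosteric activators; fluorescence change taken during the second addition on a kinetic imager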
HEK293 Ca cntr2: calcium response in parental HEK293 cells, primary screen, counter-screen for MrgX1 agonist project, cell-based, Fluo-4 calcium flux, duplicate, agonist mode | shares compounds with MrgX1 antag | Fluo-4 calcium fluorescence (FDSS); active compounds read high | fluorescence ratio F(max-min)/F0 at 10 µM | hit rate 8.7% among 4,000 | AID 624115, 2012;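 active = calcium fluorescence ratio at least three times the spread of buffer wells, meaning a non-specific response in parental cells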
Starred values were filed as active, the others as inactive. Most compounds without a hit are left out; they make up all but 3.5% or so of the library.

For C=CCn1c(C(C)C)nc2ccccc21 the results were MrgX1 agonist inactive, MrgX1 allo act inactive, MrgX1 antag -6.72*, RGS4 pot inactive, RGS4 inh inactive, MrgX1 ant reconf inactive, HEK293 Ca flux inactive, HEK293 Ca counter inactive and HEK293 Ca cntr2 inactive.
Screening O=C(O)CCC(=O)Nc1sc2c(c1C(=O)NCc1ccccc1)CCCC2 returned MrgX1 agonist inactive, MrgX1 allo act inactive, MrgX1 antag inactive, RGS4 pot inactive and RGS4 inh inactive.
CC1CCN(C(=O)CSc2n[nH]c(-c3cccs3)n2)CC1 was read as MrgX1 agonist inactive, MrgX1 allo act inactive, MrgX1 antag inactive, RGS4 pot inactive and RGS4 inh inactive.
Screening CCC(=O)Nc1ccc(NC(=O)c2ccc3c(c2)OCO3)cc1 returned MrgX1 agonist inactive, MrgX1 allo act inactive, MrgX1 antag inactive, RGS4 pot inactive and RGS4 inh inactive.
Screening COc1cccc(-n2nnc3c(=O)n(CC(=O)N4CCC(Cc5ccccc5)CC4)cnc32)c1 returned MrgX1 agonist inactive, MrgX1 allo act inactive, MrgX1 antag -7.53*, RGS4 pot inactive, RGS4 inh inactive, MrgX1 ant reconf inactive, HEK293 Ca flux inactive, HEK293 Ca counter inactive and HEK293 Ca cntr2 inactive.
Screening O=Cc1cn(-c2ccccc2)nc1-c1ccccc1 returned MrgX1 agonist inactive, MrgX1 allo act inactive, MrgX1 antag inactive, RGS4 pot inactive and RGS4 inh inactive.
Cc1ccc(S(=O)(=O)N2CCCC2C(=O)NC2CCCCC2)cc1 (configuration not stated) was read as MrgX1 agonist inactive, MrgX1 allo act inactive, MrgX1 antag -13.7*, RGS4 pot inactive, RGS4 inh inactive, MrgX1 ant reconf inactive, HEK293 Ca flux inactive, HEK293 Ca counter inactive and HEK293 Ca cntr2 inactive.
O=c1oc2cc(O[C@@H]3OC[C@@H](O)[C@H](O)[C@H]3O)ccc2c2ccccc12 was read as MrgX1 agonist inactive, MrgX1 allo act inactive, MrgX1 antag inactive, RGS4 pot inactive and RGS4 inh inactive.
Screening CCN(C1CCCCC1)S(=O)(=O)c1cc2c3c(c1)CCN3C(=O)CC2 returned MrgX1 agonist inactive, MrgX1 allo act inactive, MrgX1 antag inactive, RGS4 pot inactive and RGS4 inh inactive.
COc1cc(/C=C2\SC(N)=NC2=O)ccc1O was read as MrgX1 agonist inactive, MrgX1 allo act inactive, MrgX1 antag inactive, RGS4 pot inactive and RGS4 inh inactive.
For CN1C(=O)c2ccc(N3CCCC3)cc2C1=O the results were MrgX1 agonist inactive, MrgX1 allo act inactive, MrgX1 antag inactive, RGS4 pot inactive and RGS4 inh inactive.
Screening COc1c2c(nc3ccccc13)OC(C(C)(O)CO)C2 (configuration not stated) returned MrgX1 agonist inactive, MrgX1 allo act inactive, MrgX1 antag -6.89*, RGS4 pot inactive, RGS4 inh inactive, MrgX1 ant reconf inactive, HEK293 Ca flux inactive, HEK293 Ca counter inactive and HEK293 Ca cntr2 inactive.
`O=C(NCc1ccccn1)C(=O)Nc1cccc2ccccc12` gave MrgX1 agonist inactive, MrgX1 allo act inactive, MrgX1 antag inactive, RGS4 pot inactive and RGS4 inh inactive.
CN1CCN(S(=O)(=O)c2cccc(C(=O)Nc3ccccc3N3CCCC3)c2)CC1 was read as MrgX1 agonist inactive, MrgX1 allo act inactive, MrgX1 antag -4.6*, RGS4 pot inactive, RGS4 inh inactive, MrgX1 ant reconf inactive, HEK293 Ca flux inactive, HEK293 Ca counter inactive and HEK293 Ca cntr2 inactive.
Cc1ccc(Cl)cc1N1CCN(C(=O)c2ccc(CS(=O)Cc3ccc(Cl)cc3)o2)CC1 (configuration not stated) was read as MrgX1 agonist inactive, MrgX1 allo act inactive, MrgX1 antag inactive, RGS4 pot inactive and RGS4 inh inactive.
`Cc1ccc(NC(=S)NCCc2ccc(F)cc2)c(C)c1` gave MrgX1 agonist inactive, MrgX1 allo act inactive, MrgX1 antag -6.15*, RGS4 pot inactive, RGS4 inh inactive, MrgX1 ant reconf inactive, HEK293 Ca flux inactive, HEK293 Ca counter inactive and HEK293 Ca cntr2 inactive.
For COc1ccccc1CNC(=O)[C@@H]1CCCN1S(=O)(=O)c1ccc(C)cc1 the results were MrgX1 agonist inactive, MrgX1 allo act inactive, MrgX1 antag -6.65*, RGS4 pot inactive, RGS4 inh inactive, MrgX1 ant reconf inactive, HEK293 Ca flux inactive, HEK293 Ca counter inactive and HEK293 Ca cntr2 inactive.
Screening O=C(O)CC(C(=O)O)n1nc(-c2ccccc2)cc1-c1ccccc1 (configuration not stated) returned MrgX1 agonist inactive, MrgX1 allo act inactive, MrgX1 antag inactive, RGS4 pot inactive and RGS4 inh inactive.
`CC1CCCCC1NC(=O)CN1CCN(Cc2ccccc2Cl)C1=O` (configuration not stated) gave MrgX1 agonist inactive, MrgX1 allo act inactive, MrgX1 antag -10*, RGS4 pot inactive, RGS4 inh inactive, MrgX1 ant reconf 84.3%*, HEK293 Ca flux inactive, HEK293 Ca counter inactive and HEK293 Ca cntr2 inactive.
COc1ccc(Cl)cc1-n1c(C)ccc1C was read as MrgX1 agonist inactive, MrgX1 allo act inactive, MrgX1 antag -8.4*, RGS4 pot inactive, RGS4 inh inactive, MrgX1 ant reconf inactive, HEK293 Ca flux inactive, HEK293 Ca counter inactive and HEK293 Ca cntr2 inactive.
